Results: ChEMBL document CHEMBL3351301, “Synthesis of triazole Schiff bases: novel inhibitors of nucleotide pyrophosphatase/phosphodiesterase-1” (Bioorg Med Chem, 2014)
Activity calls are given as the source filed them. No cut-off for these calls is given here.

Columns and labels:
[1] = biological target: Carbonic anhydrase (Homo sapiens) (UniProt P00918+P43166+P00915+P07451+P23280+O43570+Q9ULX7+Q16790+P22748+Q8N1Q1+Q9Y2D0+P35218); test: Inhibition of carbonic anhydrase (unknown origin); type: protein assay
[2] = Inhibition of snake venom NPP1 using bis(p-nitrophenyl)phosphate preincubated for 30 mins by spectrophotometry; design: species or system Serpentes
Method in brief: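 Snake venom PDE1/NPP1 at 7.42 × 10^-4 units, dissolved in cold deionized water. Assay in 33 mM Tris-HCl pH 8.8 with 30 mM magnesium acetate cofactor. Preincubated 30 min at 37 °C, then started with 0.33 mM bis(p-nitrophenyl)phosphate (total). p-Nitrophenol release read at 410 nm. Initial rates taken as Vmax/min and % inhibition calculated against control. Triplicates; IC50 derived by enzyme-kinetics fitting.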

[3] = Cytotoxicity against human PC3 cells; type: functional, cell-based; conditions: PC-3

In the case of `Oc1ccc(Cl)cc1/C=N/n1cnnc1`, the inhibition [1] is reported as “inactive”, the IC50 ([2]; read-out: IC50) is reported as 251 µM and the IC50 [3] is reported as over 30 µM.
In the case of `CSc1ccc(/C=N/c2nnc[nH]2)cc1`, the IC50 [2] is reported as “Not Active” and the IC50 [3] is reported as over 30 µM.
With `Clc1ccc(/C=N/c2nnc[nH]2)c(Cl)c1` the IC50 [2] was “Not Active” and the IC50 [3] was over 30 µM.
With `Oc1cccc(/C=N/n2cnnc2)c1O` the inhibition [1] was “inactive”, the IC50 ([2]; read-out: IC50) was 153 µM and the IC50 [3] was over 30 µM.
With `O=[N+]([O-])c1ccc(/C=N/c2nnc[nH]2)cc1` the IC50 [2] was “Not Active” and the IC50 [3] was over 30 µM.
For `COc1ccc(/C=N/n2cnnc2)cc1`, the IC50 [2] was “Not Active” and the IC50 [3] was over 30 µM.
With `Oc1ccc(/C=N/n2cnnc2)cc1` the IC50 [2] was “Not Active” and the IC50 [3] was over 30 µM.
For `CCOc1cccc(/C=N/n2cnnc2)c1O`, the IC50 [2] was “Not Active” and the IC50 [3] was over 30 µM.
With `Brc1ccc(/C=N/n2cnnc2)cc1` the IC50 ([2]; read-out: IC50) was 823 µM and the IC50 [3] was over 30 µM.
For `COc1ccc(/C=N/n2cnnc2)cc1OC`, the IC50 [2] was “Not Active” and the IC50 [3] was over 30 µM.
For `CCOc1ccc(/C=N/c2nnc[nH]2)c(O)c1`, the IC50 [2] was “Not Active” and the IC50 [3] was over 30 µM.
In the case of `COc1cccc(/C=N/n2cnnc2)c1O`, the IC50 [2] is reported as “Not Active” and the IC50 [3] is reported as over 30 µM.
For `Oc1cccc(/C=N/n2cnnc2)c1`, the IC50 [2] was “Not Active” and the IC50 [3] was over 30 µM.
With `CN(C)c1ccc(/C=N/c2nnc[nH]2)cc1` the inhibition [1] was “inactive”, the IC50 ([2]; read-out: IC50) was 132 µM and the IC50 [3] was over 30 µM.
For `COc1cccc(/C=N/c2nnc[nH]2)c1O`, the IC50 [2] was “Not Active” and the IC50 [3] was over 30 µM.
For `Oc1c(Cl)cc(Cl)cc1/C=N/c1nc[nH]n1`, the IC50 [2] was “Not Active” and the IC50 [3] was over 30 µM.
Compound `Oc1cc(O)c(/C=N/n2cnnc2)c(O)c1` has an IC50 ([2]; read-out: IC50) of 1160 µM and an IC50 [3] of over 30 µM.
Work on `Oc1ccc(Br)cc1/C=N/n1cnnc1` yielded an IC50 ([2]; read-out: IC50) of 405 µM and an IC50 [3] of over 30 µM.
For `CSc1ccc(/C=N/n2cnnc2)cc1`, the IC50 [2] was “Not Active” and the IC50 [3] was over 30 µM.
In the case of `Oc1c(Br)cc(Br)cc1/C=N/c1nnc[nH]1`, the IC50 [2] is reported as “Not Active” and the IC50 [3] is reported as over 30 µM.
In the case of `CCOc1ccc(/C=N/n2cnnc2)cc1`, the IC50 [2] is reported as “Not Active” and the IC50 [3] is reported as over 30 µM.
Compound `O=C(O)CN(CCN(CC(=O)O)CC(=O)O)CC(=O)O` [EDETIC ACID] has an IC50 ([2]; read-out: IC50) of 278 µM.
In the case of `COc1ccc(/C=N/c2nnc[nH]2)cc1OC`, the IC50 [2] is reported as “Not Active” and the IC50 [3] is reported as over 30 µM.
In the case of `Oc1ccccc1/C=N/c1nnc[nH]1`, the IC50 [2] is reported as “Not Active” and the IC50 [3] is reported as over 30 µM.
In the case of `Cc1ccc(O)c(/C=N/c2nnc[nH]2)c1`, the IC50 [2] is reported as “Not Active” and the IC50 [3] is reported as over 30 µM.
For `Oc1ccccc1/C=N/n1cnnc1`, the IC50 [2] was “Not Active” and the IC50 [3] was over 30 µM.
